A short description of this assay: caspase activation in Bax/Bak-null MEFs, dose response, counter-screen for A1 inhibitor project, cell-based, mouse embryonic fibroblasts, luminescence, dry powder, set 3 (AID 504403). The following applies: Bax/Bak-/- MEF caspase activation, CaspaseGlo luminescence, 3 h. In outline: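 System: Bax/Bak double-knockout mouse embryonic fibroblasts (MEFs) / Times: compound 3 h at 37 °C, pre-read cooling 30 min / Read-out: caspase activation signal flagging off-target or toxic effects / Buffer or medium: RPMI-1640, 10% heat-inactivated FBS / Technique: Caspase-Glo luminescent caspase assay / Doses: pin-transferred compound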
In general terms: Counterscreens check selectivity or assay interference.

The mark [1] stands for this setting: measured here: test 2 replicate, at 35 µM, stronger effect = higher value.

Results on 27 compounds are retold here after PubChem BioAssay AID504403 (Broad Institute, 2011).

The source made the active and inactive calls.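 Rule for the calls: active = active in every replicate test, each curve reaching caspase activation of 10% of the positive control signal; inconclusive = replicate tests disagree, some active and some inactive; inactive = inactive in every replicate test.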

For the compound `O=C(COc1ccc(Cl)cc1Cl)NNc1nc(N2CCOCC2)nc(N2CCOCC2)n1`, the caspase activation runs as follows: (at 35 µM (top of the series)) -0.22% (inactive); under setting [1], 0.018%. Consider `COc1ccc(CCNc2nc(N3CCCC3)nc(N3CCCC3)n2)cc1OC`, for which the caspase activation was 0.084% (inactive) (at 35 µM (top of the series)) and 0.515% under setting [1].

Regarding `O=c1[nH]c2ccccc2c(O)c1[N+](=O)[O-]`, the caspase activation runs as follows: (at 35 µM (top of the series)) 0.504% (inactive); under setting [1], -0.232%. On the same counts, the results for `Cn1c(=O)c([N+](=O)[O-])c(Cl)c2ccccc21` are 0.366% (inactive) and -0.494%. Consider `COCCn1c(=O)c([N+](=O)[O-])c(Sc2ccc(C)cc2)c2ccccc21`, for which the caspase activation is, setting by setting: (at 35 µM (top of the series)) 0.682% (inactive); under setting [1], -0.602%. The like results for `COCCn1c(=O)c([N+](=O)[O-])c(Cl)c2ccccc21` were, in that order, 0.693% (inactive) and -0.136%. For the compound `Cn1c(=O)c(Sc2ccccn2)c(Sc2ccccn2)c2ccccc21`, the caspase activation (at 35 µM (top of the series)) is 0.166% (inactive) and the caspase activation under setting [1] was -0.337%. On the same counts, the results for `C/C(=N\Nc1nc(N2CCCCC2)nc(N2CCCCC2)n1)c1ccc(F)cc1` are -0.284% (inactive) and -0.01%.

For the compound `CCn1c(=O)c([N+](=O)[O-])c(Cl)c2ccccc21`, the caspase activation is 1.21% (inactive) (at 35 µM (top of the series)) and 3.07% under setting [1].

`COc1ccc(N2CCN(c3nc(NCCc4ccc(OC)c(OC)c4)nc(N4CCOCC4)n3)CC2)cc1`: the caspase activation is 0.143% (inactive) (at 35 µM (top of the series)) and 0.46% under setting [1]. As for `COc1ccc(CCNc2nc(N3CCOCC3)nc(N3CCOCC3)n2)cc1OC`, the caspase activation is, setting by setting: (at 35 µM (top of the series)) 0.042% (inactive); under setting [1], 0.071%. On to `COc1nc2ccccc2c(Sc2ccc(C)cc2)c1[N+](=O)[O-]`, for which the caspase activation by setting is: (at 35 µM (top of the series)) 0.017% (inactive); under setting [1], -0.171%.

For the compound `Cc1ccc(Sc2c([N+](=O)[O-])c(=O)n(C)c3ccccc23)cc1`, the caspase activation (at 35 µM (top of the series)) was 0.309% (inactive) and the caspase activation under setting [1] is -0.613%. In the case of `COc1c([N+](=O)[O-])c(=O)n(C)c2ccccc12`, the caspase activation by setting is: (at 35 µM (top of the series)) 0.061% (inactive); under setting [1], 0.257%. The like results for `Cc1ccc(Sc2c([N+](=O)[O-])c(=O)n(Cc3ccccc3)c3ccccc23)cc1` were, in that order, 1.91% (inactive) and -0.307%. On the same counts, the results for `Cc1ccc(S(=O)(=O)c2c([N+](=O)[O-])c(=O)n(C)c3ccccc23)cc1` are 0.276% (inactive) and 0.073%. On the same counts, the results for `Cn1c(=O)c([N+](=O)[O-])c(S(C)(=O)=O)c2ccccc21` are -0.102% (inactive) and -0.421%. With `O=c1c([N+](=O)[O-])c(Cl)c2ccccc2n1Cc1ccccc1`, the caspase activation by setting is: (at 35 µM (top of the series)) -0.005% (inactive); under setting [1], 3.16%. The like results for `Cn1c(=O)c([N+](=O)[O-])c(Sc2ccccn2)c2ccccc21` were, in that order, 0.303% (inactive) and 0.033%. As for `CC1(C)CCC(c2ccc(Cl)cc2)=C(CN2CCN(c3ccc(C(=O)NS(=O)(=O)c4ccc(N[C@H](CCN5CCOCC5)CSc5ccccc5)c(S(=O)(=O)C(F)(F)F)c4)cc3)CC2)C1`, the result under setting [1] was inactive.

`CCn1c(=O)c(Sc2ccc(C)cc2)c(Sc2ccc(C)cc2)c2ccccc21`: the caspase activation was 0.078% (inactive) (at 35 µM (top of the series)) and -0.17% under setting [1]. The like results for `Cc1ccc(Sc2c(Sc3ccc(C)cc3)c3ccccc3n(C)c2=O)cc1` were, in that order, -0.06% (inactive) and -0.477%. Regarding `COCCn1c(=O)c(Sc2ccc(C)cc2)c(Sc2ccc(C)cc2)c2ccccc21`, the caspase activation (at 35 µM (top of the series)) was -0.103% (inactive) and the caspase activation under setting [1] is -0.586%.

`COc1nc2ccccc2c(Cl)c1[N+](=O)[O-]`: the caspase activation was 0.674% (inactive) (at 35 µM (top of the series)) and 0.222% under setting [1]. The like results for `CCn1c(=O)c([N+](=O)[O-])c(Sc2ccc(C)cc2)c2ccccc21` were, in that order, -0.025% (inactive) and -0.559%. Regarding `Cc1ccc(Sc2c(Sc3ccc(C)cc3)c3ccccc3n(Cc3ccccc3)c2=O)cc1`, the caspase activation (at 35 µM (top of the series)) was 0.02% (inactive) and the caspase activation under setting [1] is -0.616%. On the same counts, the results for `O=c1[nH]c2ccccc2c(Cl)c1[N+](=O)[O-]` are 0.348% (inactive) and 0.47%.
